CASP6 VEID inh – blocks human caspase-6 cleavage activity | purified caspase-6, Z-VEID-R110 cleavage fluorescence | inhibition, % at 12.5 µM | actives 0.53% (n = 350,000) | P55212 | AID 686996;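 active = mean inhibition across replicates at least about 35%, with every replicate also reaching that limit, limit read from the data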;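 note: 0% = median of neutral control wells and 100% = no fluorescence left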
Target sequence (P55212 24-179 limits assumed): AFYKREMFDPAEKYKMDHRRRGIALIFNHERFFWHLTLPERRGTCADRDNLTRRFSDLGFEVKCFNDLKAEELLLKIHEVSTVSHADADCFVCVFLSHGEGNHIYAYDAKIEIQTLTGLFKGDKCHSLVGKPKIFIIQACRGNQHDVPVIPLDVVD
Target sequence (P55212 194-293 limits assumed): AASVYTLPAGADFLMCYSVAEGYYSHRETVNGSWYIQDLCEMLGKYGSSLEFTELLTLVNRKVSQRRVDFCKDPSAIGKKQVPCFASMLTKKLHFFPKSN
LEDGF integ inh – blocks HIV-1 LEDGF/p75-dependent DNA integration; TR-FRET IN-LEDGF/p75 DNA integration, Eu/Cy5; AID 743269; actives 0.64% (n = 370,000); inhibition, % at 3.7 µM;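 active = inhibition above the screen-wide mean plus 3 SD, cut at about 13% in these data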;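 note: signal is the Cy5 over europium emission ratio at 671 and 618 nm; 0% = plate median of compound wells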
NSD2 inh – NSD2 (human) methyltransferase inhibition | actives 0.54% (n = 310,000) | NSD2 peptide methylation, AlphaScreen, 120 min | inhibition, % at 12.5 µM | O96028 | AID 743445; in the data active = inhibition above about 50%
MBD2 inh – MBD2-methylated oligo binding inhibition; TR-FRET, MBD2 binding to methylated oligonucleotide; inhibition, % at 4.4 µM; actives 0.31% (n = 370,000); in the data active = inhibition above about 13%
Target sequence (Q9UBB5 whole entry, looked up): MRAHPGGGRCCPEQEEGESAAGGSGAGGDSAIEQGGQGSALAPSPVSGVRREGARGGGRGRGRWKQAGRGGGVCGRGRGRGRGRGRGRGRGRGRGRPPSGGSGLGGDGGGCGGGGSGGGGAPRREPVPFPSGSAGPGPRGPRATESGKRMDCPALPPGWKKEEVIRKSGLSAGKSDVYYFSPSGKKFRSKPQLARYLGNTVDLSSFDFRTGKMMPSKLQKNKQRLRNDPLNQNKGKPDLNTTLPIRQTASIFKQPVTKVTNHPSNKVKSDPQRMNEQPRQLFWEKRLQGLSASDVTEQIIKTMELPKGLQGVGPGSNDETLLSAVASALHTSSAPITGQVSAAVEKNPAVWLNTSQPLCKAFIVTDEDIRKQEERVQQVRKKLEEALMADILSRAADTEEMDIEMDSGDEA
UHRF1 MBD2 ctr – blocks human UHRF1 binding to methylated DNA; inhibition, % at 4.4 µM; UHRF1 binding to methylated oligo, TR-FRET; actives 0.75% (n = 370,000); AID 687016; Q96T88; in the data active = inhibition above about 21%;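 note: UHRF1 SRA domain binding a hemimethylated CpG hairpin DNA probe; 0% = median of test compound wells and 100% = reference inhibitor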
TDP2 inh – blocks human TDP2 phosphodiesterase activity | O95551 | recombinant TDP2, T5PNP hydrolysis, p-nitrophenol absorbance 415 nm | inhibition, % at 12.8 µM | actives 0.34% (n = 370,000);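 active = inhibition above the mean of all tested compounds plus 3 SD, set per campaign, cut at about 25% in these data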;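 note: 0% = DMSO with enzyme and 100% = buffer with substrate but no TDP2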
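Test system: Human TDP2 enzyme | Reagent: 5 mM T5PNP | Compound dosing: 12.8 µM single point, 1% DMSO | Incubation: Enzyme reaction with compound for 2 h at 37 °C | Technique: p-Nitrophenol epi absorbance | Read-out: % inhibition relative to enzyme-containing and enzyme-free wells | Benchmarks: High control without enzyme, low control DMSO plus TDP2 | Replicates: Singlicate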
AlphaScreen art – counter-screen for NSD2 inhibitors: AlphaScreen artifacts; AlphaScreen artifact counterscreen, preloaded methylated H4 peptide; shares compounds with NSD2 inh; actives 9.4% (n = 1,500); AC35, µM (highest dose often 10 µM), for the others: at the highest dose activity change, negative = signal loss; call rule not given here
The depositor's hits bear a star; · = no result given; [ ] = another dose, or the depositor's remark. Rows were chosen to be rich in hits. Some 1.9% of all compounds tested hit in one or more screens of this group.

SMILES	CASP6 VEID inh	LEDGF integ inh	NSD2 inh	MBD2 inh	UHRF1 MBD2 ctr	TDP2 inh	AlphaScreen art
Cc1ccc(NC(=O)CCC(=O)OCC(F)(F)C(F)F)cc1	·	1.3	120.9*	0.9	2.8	-4.4	-4.2%
COc1ccc(C2C(C(=O)c3ccco3)=C(O)C(=O)N2CC2CCCO2)cc1OC (configuration not stated)	9.7	5.8	61.9*	-0.8	-8.0	12.4	-5.8%
ClN=C1C=CC=CC1=NCl	·	·	107.6*	·	·	·	-2.9%
CCCNC(=O)N(C)C[C@@H]1Oc2cc(C#CCC(C)C)ccc2S(=O)(=O)N([C@@H](C)CO)C[C@@H]1C	0.7	·	·	·	·	·	·
CCC1Cc2c(nc(N)c3c(N)nc(N4CCOCC4)c(C#N)c23)O1 (configuration not stated)	1.9	-5.1	82.4*	-3.9	-2.4	-0.9	-2.4%
COc1ccc(CNC(=O)C[C@H]2C[C@H]3c4cc(NC(=O)C5CCC5)ccc4O[C@H]3[C@@H](CO)O2)cc1	-3.9	·	·	·	·	·	·
C[C@@H]1CN([C@@H](C)CO)C(=O)CCCn2cc(nn2)CO[C@@H]1CN(C)C(=O)Nc1ccc(N2CCCCC2)cc1	3.8	·	·	·	·	·	·
CCOC(=O)C(CCCP(=O)(c1ccccc1)c1ccccc1)(NC(C)=O)C(=O)OCC	-0.8	2.6	59.9*	-4.3	1.0	-18.4	-4.8%
CCCc1cc(=O)[nH]c(SCC(=O)N(C)Cc2ccccc2)n1	·	1.1	-1.2	-3.1	8.9	-4.9	·
COCCNC(=O)C(c1ccc(F)cc1)N(CCOC)C(=O)CCC(=O)Nc1nccs1 (configuration not stated)	·	1.6	4.6	4.2	14.7	9.2	·
CCCc1cc(=O)[nH]c(SCc2cc(=O)oc3cc(C)c(C(C)C)cc23)n1	-0.5	4.9	78.4*	-4.7	0.1	-20.6	-3.9%
O=C(CC1CC1)N[C@H]1CC[C@H](CCNS(=O)(=O)c2ccc(F)cc2)O[C@H]1CO	-0.2	·	·	·	·	·	·
CCCCNC(=O)CCC(=O)NNc1nc2ccccc2c2nc(-c3ccccc3)nn12	1.7	0.6	1.0	2.3	-4.6	-4.8	·
OCCNC(=S)Nc1ccc2nsnc2c1	5.6	-2.9	96.1*	-6.8	-7.7	-5.8	-2.8%
CO[C@@H]1CN(C)C(=O)c2ccc(NC(=O)c3ccccn3)cc2OC[C@@H](C)N(C(=O)C2CCCC2)C[C@H]1C	-0.3	·	·	·	·	·	·
C/C=C/c1ccc([C@H]2[C@@H](CNC(=O)NC(C)C)N(C(=O)C3CC3)[C@H]2CO)cc1	4.8	·	·	·	·	·	·
COCC(=O)N(C)C[C@H]1Oc2cc(C#C[C@@H](C)O)ccc2S(=O)(=O)N([C@@H](C)CO)C[C@H]1C	1.0	·	·	·	·	·	·
CCCCc1nc2cc(C(=O)N3CCC(O)CC3)ccc2o1	0.3	1.3	66.2*	-2.2	2.4	-10.6	-4.4%
O=C(NC(=S)NNS(=O)(=O)c1ccccc1)c1ccc([N+](=O)[O-])cc1	·	-1.9	-1.2	-3.9	-1.1	5.2	·
NS(=O)(=O)c1ccc(S(=O)(=O)N2CCN(C3CCCC3)CC2)cc1	1.9	2.5	117.5*	2.7	1.4	14.9	-0.6%
COc1ccc(OCCn2cc(/C=C(\C#N)C(=O)NCc3ccco3)c3ccccc32)cc1	1.7	-1.0	-0.7	3.7	0.2	-1.9	·
Cc1cc(C)c(C)c(S(=O)(=O)N2CCSCC2)c1C	-1.3	2.4	-1.5	-2.3	-0.1	-12.2	·
O=C(Nc1cccc(C(F)(F)F)c1)c1cc(-c2ccco2)on1	-0.6	0.2	92.2*	1.6	-0.8	10.0	-1.9%
CN1C(=O)/C(=C/c2ccc(-c3ccccc3[N+](=O)[O-])o2)SC1=Nc1ccc(Cl)c(C(=O)O)c1	·	2.5	116.8*	-5.4	-0.8	6.5	-3.8%
CC(=O)N=Cc1c(C)c(C#N)c(=O)n(C)c1O	31.0	2.6	100.7*	4.2	-5.8	21.0	-4.7%
SMILES	CASP6 VEID inh	LEDGF integ inh	NSD2 inh	MBD2 inh	UHRF1 MBD2 ctr	TDP2 inh	AlphaScreen art
C=CCOCC(O)Cn1c(N2CCCC2)nc2c1c(=O)n(C)c(=O)n2C (configuration not stated)	-3.4	-2.9	53.0*	-3.7	-1.3	3.4	-0.2%
C[C@H](CO)N1C[C@H](C)[C@@H](CN(C)Cc2ccncc2)Oc2ccc(NS(=O)(=O)c3ccc(F)cc3)cc2C1=O	-0.1	·	·	·	·	·	·
COc1ccccc1N=Nc1ccc(O)c2ncccc12	53.9*	3.9	94.3*	-8.8	-15.0	12.3	-13.4%
CCN1CCCC1CNc1ncnc2c1[nH]c1ccc(Cl)cc12 (configuration not stated)	·	-1.1	54.3*	0.2	3.3	6.4	-1.5%
Cc1ccccc1-c1ccc([C@H]2[C@@H](CO)N3C(=O)CN(C(=O)c4ccccc4)C[C@@H]23)cc1	0.3	·	·	·	·	·	·
Cc1ccc2nc(C3CCCCC3)c(Cc3ccccc3C(F)(F)F)n2c1	2.4	-3.1	·	5.1	6.1	-0.7	·
Cc1ccc(NC(=O)CN(C)CCOc2ccccc2)c([N+](=O)[O-])c1	1.0	-0.8	74.5*	-0.1	1.6	1.6	-0.8%
Cc1cc(C)c(Nc2cc(S(=O)(=O)O)c(N)c3c2C(=O)c2ccccc2C3=O)c(C)c1	·	-2.9	144.7*	1.5	22.8*	-6.3	6.19µM*
CCC(=O)Nc1cccc(C2=NOC3(C2)C[C@@H](C(N)=O)N(C(=O)COc2ccc(Cl)cc2)C3)c1 (some centres not stated)	-5.0	3.5	·	-0.4	1.1	-1.7	·
O=c1[nH]c(COc2ccccc2)nc2ccccc12	-1.3	-0.3	-1.8	0.3	3.6	7.9	·
COc1ccc(S(=O)(=O)N2CCCCC2)cc1NC(=O)Cc1ccsc1	-0.7	0.9	51.0*	0.1	-1.9	3.3	-3.5%
O=[N+]([O-])c1ccc(-c2cccnc2)cc1	-2.5	-3.7	158.3*	-0.3	-3.3	11.8	-0.2%
COCCNC(=O)CN(C(=O)CCC(=O)Nc1nccs1)c1ccc2c(c1)OCO2	-1.8	1.2	67.3*	0.4	-0.1	14.3	-2.9%
C=CCn1c(-c2ccc(OC)cc2)nc2nc3ccccc3nc21	·	-1.8	66.9*	-0.8	-2.1	-0.8	1.3%
CC(C)CCn1nnnc1C(c1ccccc1)N1CCC(C(N)=O)CC1 (configuration not stated)	·	1.9	0.3	1.6	-2.8	2.9	·
Cc1cc(Cl)ccc1OCCCC(=O)N1CCOCC1	·	-0.4	71.8*	-3.0	1.9	9.0	1.3%
CCOc1cc(NC(=O)c2ccccn2)c(OCC)cc1NC(=O)c1ccccc1	0.4	2.4	-0.5	-3.0	2.5	6.9	·
COc1ccc(C(=O)Oc2ccc(/C=N/Nc3ccc(Cl)c(C(=O)O)c3)cc2OC)cc1	16.9	5.0	85.0*	3.5	4.6	-10.5	-6.3%
CCC[C@H]1[C@@H](NCc2cccs2)CC[C@@]23CCCN2C(=O)CCC[C@@H]13	·	4.1	-1.1	-4.6	-0.5	-12.8	·
O=C(COc1ccc(S(=O)(=O)N2CCCC2)cc1)Nc1ccc(F)cc1	2.7	-0.8	68.1*	3.1	-2.0	18.7	2.0%
CC1CCN(C2=C(NS(=O)(=O)c3ccc(Br)cc3)C(=O)c3ccccc3C2=O)CC1	-0.9	-3.8	29.6	-7.8	-5.0	7.8	·
COc1ccc(NC(=O)Nc2ccc3c(c2)C(=O)N([C@@H](C)CO)C[C@@H](C)[C@H](CN(C)Cc2ccc(C(=O)O)cc2)OCCCC[C@@H](C)O3)cc1	0.1	·	·	·	·	·	·
